In ChEMBL document CHEMBL4325822, “Discovery of a tetrazolyl β-carboline with in vitro and in vivo osteoprotective activity under estrogen-deficient conditions” (Medchemcomm, 2018):
Activity calls are given as the source filed them. The rule behind the calls is not given here.

Assays:
Calvarial osteoblast [1] = assay: Induction of osteoblast differentiation in Sprague-Dawley rat calvarial osteoblasts assessed as alkaline phosphatase activity at 0.000001 to 1 uM after 48 hrs using PNPP as substrate by spectrophotometric method relative to control; type: functional, cell-based
Outline: (§1)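 Calvarial osteoblasts at 2 × 10³ cells/well. Treated 48 h with varied concentrations in differentiation medium (5% charcoal-treated FBS, 10 mM β-glycerophosphate, 50 µg·mL⁻¹ ascorbic acid). Total ALP read with PNPP substrate at 405 nm. Cell-free wells check for compound interference with substrate or absorbance.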

[2] = Induction of osteoblast differentiation in Sprague-Dawley rat calvarial osteoblasts assessed as alkaline phosphatase activity after 48 hrs using PNPP as substrate by spectrophotometric method; type: functional, cell-based; outline: as §1
[3] = Toxicity in Sprague-Dawley rat model of OVX-induced bone loss assessed as uterine weight at 100 ug/kg, sc for 12 weeks (reference value: 0.12 +/- 0.02 g); type: organism-based; conditions: in vivo, 0.1 mg/kg, 2016 h
Rattus norvegicus [4] = assay: Antiosteoporotic activity in Sprague-Dawley rat model of OVX-induced bone loss assessed as increase in femoral bone strength by measuring stiffness at 100 ug/kg, sc administered 5 days/week for 12 weeks by 3 point bending test (reference value: 122.07 +/- 12.18 N/mm); type: functional
[5] = Toxicity in Sprague-Dawley rat model of OVX-induced bone loss assessed as luminal area at 100 ug/kg, sc for 12 weeks (reference value: 0.01 +/- 0.0004 mm2); type: organism-based; conditions: in vivo, 0.1 mg/kg, 2016 h
Rattus norvegicus [6] = assay: (§2) Antiosteoporotic activity in Sprague-Dawley rat model of OVX-induced bone loss assessed as protection against microarchitectural deterioration by measuring ratio of bone volume/trabecular volume at 100 ug/kg, sc administered 5 days/week for 12 weeks by microcomputed tomographic analysis (reference value: 4.68 +/- 0.58%); type: functional
[7] = Toxicity in Sprague-Dawley rat model of OVX-induced bone loss assessed as luminal epithelial height at 100 ug/kg, sc for 12 weeks (reference value: 27.29 +/- 0.96 umeter); type: organism-based; conditions: in vivo, 0.1 mg/kg, 2016 h
Rattus norvegicus [8] = assay: Antiosteoporotic activity in Sprague-Dawley rat model of OVX-induced bone loss assessed as mineral apposition rate at 100 ug/kg, sc administered 5 days/week for 12 weeks by microcomputed tomographic analysis (reference value: 0.169 +/- 0.004 umeter/day); type: functional
Outline: (§3)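 Female Sprague-Dawley rats, 10-12 weeks old, ten per group, were ovariectomized and left 12 weeks for osteopenia. They were then dosed once daily by oral gavage for 12 weeks in 1% gum acacia vehicle. The estradiol arm received 100 µg·kg⁻¹ subcutaneously five days a week. Tetracycline and calcein were given intraperitoneally at 20 mg·kg⁻¹ each. Femur cross-sections (50 µm) were imaged by fluorescence microscopy for MAR and BFR.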

Rattus norvegicus [9] = assay: Antiosteoporotic activity in Sprague-Dawley rat model of OVX-induced bone loss assessed as bone formation rate at 100 ug/kg, sc administered 5 days/week for 12 weeks by microcomputed tomographic analysis (reference value: 0.171 +/- 0.005 um3/um2/day); type: functional; outline: as §3
Rattus norvegicus [10] = assay: as §2, with “trabecular” for “ratio of”, “pattern factor” for “volume/trabecular volume”, “10.81” for “4.68”, “0.68 /millimeter)” for “0.58%)”; type: functional
Outline: (§4)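 Adult female Sprague-Dawley rats were ovariectomized and left 12 weeks to become osteopenic. They then received 12 weeks of once-daily oral gavage (1% gum acacia vehicle) or subcutaneous estradiol, five days a week. Femurs were collected at sacrifice and scanned by micro-CT for BMD and trabecular microarchitecture. Ten rats per group; mean ± SEM.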

[11] = biological target: T1, I-kappa-B kinase (Rattus norvegicus) (UniProt Q9QY78+G3V926+Q6TMG5); assay: Inhibition of IKK in Sprague-Dawley rat calvarial osteoblasts assessed as reduction in TNFalpha-induced NFkB signaling by measuring ratio of nuclear p65 level to beta-actin level at 10 nM after 24 hrs by Western blot analysis (reference value: 2.97); type: cell-based; conditions: Calvarial osteoblast
Rattus norvegicus [12] = assay: as §2, with “trabecular number” for “ratio of bone volume/trabecular volume”, “0.56” for “4.68”, “0.06 /millimeter)” for “0.58%)”; type: functional; outline: as §4
Rattus norvegicus [13] = assay: Antiosteoporotic activity in Sprague-Dawley rat model of OVX-induced bone loss assessed as decrease in serum CTX level at 100 ug/kg, sc administered 5 days/week for 12 weeks by ELISA; type: functional, organism-based
Outline: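 Ovariectomy model as above: 12 weeks of osteopenia, then 12 weeks of daily gavage or subcutaneous estradiol. Serum was separated at autopsy, and CTX and PINP were measured by ELISA kits.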

[14] = biological target: T1, I-kappa-B kinase (Rattus norvegicus); assay: Inhibition of IKK in TNFalpha-simulated Sprague-Dawley rat calvarial osteoblasts assessed as ratio of Bcl-xL level to beta-actin level at 10 nM after 24 hrs by Western blot analysis (reference value: 0.69); type: cell-based; conditions: Calvarial osteoblast
Outline: (§5)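 Primary osteoblasts from pooled calvaria of 1-2 day SD rat pups (sequential dispase/collagenase digestion) were grown to 60-70% confluence. They were treated with 17β-estradiol 10 nM in the presence of TNFα 10 ng·ml⁻¹ for 24 h. Whole-cell lysates were immunoblotted, and bands were detected by ECL. Densitometry was normalised to β-actin.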

[15] = biological target: T1, I-kappa-B kinase (Rattus norvegicus); assay: Inhibition of IKK in TNFalpha-simulated Sprague-Dawley rat calvarial osteoblasts assessed as ratio of Bcl2 level to beta-actin level at 10 nM after 24 hrs by Western blot analysis (reference value: […]); type: cell-based; conditions: Calvarial osteoblast
Rattus norvegicus [16] = assay: Antiosteoporotic activity in Sprague-Dawley rat model of OVX-induced bone loss assessed as increase in femoral bone strength by measuring energy at 100 ug/kg, sc administered 5 days/week for 12 weeks by 3 point bending test (reference value: 46.27 +/- 4.36 mJ); type: functional
[17] = biological target: T1, I-kappa-B kinase (Rattus norvegicus); assay: Inhibition of IKK in Sprague-Dawley rat calvarial osteoblasts assessed as reduction in TNFalpha-induced NFkB signaling by measuring ratio of cytosolic p65 level to beta-actin level at 10 nM after 24 hrs by Western blot analysis (reference value: 0.99); type: cell-based; conditions: Calvarial osteoblast
[18] = biological target: T1, I-kappa-B kinase (Rattus norvegicus); assay: Inhibition of IKK in TNFalpha-simulated Sprague-Dawley rat calvarial osteoblasts assessed as ratio of Bax level to beta-actin level at 10 nM after 24 hrs by Western blot analysis (reference value: 1.25); type: cell-based; conditions: Calvarial osteoblast; outline: as §5
[19] = biological target: T1, I-kappa-B kinase (Rattus norvegicus); assay: Inhibition of IKK in Sprague-Dawley rat calvarial osteoblasts assessed as reduction in TNFalpha-induced IkBalpha phosphorylation by measuring ratio of phosphorylated IkBalpha level to beta-actin level at 10 nM after 24 hrs by Western blot analysis (reference value: 2.32); type: cell-based; conditions: Calvarial osteoblast; outline: as §5
[20] = Toxicity in Sprague-Dawley rat model of OVX-induced bone loss assessed as total uterine area at 100 ug/kg, sc for 12 weeks (reference value: 0.11 +/- 0.003 mm2); type: organism-based; conditions: in vivo, 0.1 mg/kg, 2016 h
Rattus norvegicus [21] = assay: as §2, with “structural model index” for “ratio of bone volume/trabecular volume”, “2.07” for “4.68”, “0.06)” for “0.58%)”; type: functional
[22] = biological target: T1, I-kappa-B kinase (Rattus norvegicus); assay: Inhibition of IKK in Sprague-Dawley rat calvarial osteoblasts assessed as reduction in TNFalpha-induced beta-catenin degradation by measuring ratio of beta-catenin level to beta-actin level at 10 nM after 24 hrs by Western blot analysis (reference value: 0.32); type: cell-based; conditions: Calvarial osteoblast; outline: as §5
[23] = biological target: T1, I-kappa-B kinase (Rattus norvegicus); assay: Inhibition of IKK in Sprague-Dawley rat calvarial osteoblasts assessed as reduction in TNFalpha-induced NFkB nuclear translocation at 10 nM after 24 hrs by immunofluorescence assay; type: cell-based; conditions: Calvarial osteoblast
Outline: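 Primary rat osteoblasts on chamber slides given TNFα (10 ng·ml⁻¹) for 24 h, with or without treatment. Then 4% PFA fixation, 0.1% Triton X-100, anti-NF-κB overnight, and Cy3 anti-rabbit secondary. Fluorescence imaged at excitation 552 nm, emission 570 nm.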

Rattus norvegicus [24] = assay: as §2, with “trabecular separation” for “ratio of bone volume/trabecular volume”, “1.31” for “4.68”, “0.06 millimeter)” for “0.58%)”; type: functional; outline: as §4
[25] = biological target: T1, I-kappa-B kinase (Rattus norvegicus); assay: Inhibition of IKK in TNFalpha-simulated Sprague-Dawley rat calvarial osteoblasts assessed as ratio of IkBalpha level to beta-actin level at 10 nM after 24 hrs by Western blot analysis (reference value: 0.78); type: cell-based; conditions: Calvarial osteoblast; outline: as §5
Calvarial osteoblast [26] = assay: Increase in BMP2 protein expression in Sprague-Dawley rat calvarial osteoblasts at 100 pM after 48 hrs by Western blot analysis; type: functional, cell-based
Outline: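 Rat calvarial osteoblasts at 60-70% confluence were treated 48 h. Whole-cell lysates were blotted, blocked in 5% milk, and probed with primary antibody overnight at 4 °C, then with HRP secondary and ECL detection. Densitometry was normalized to β-actin; fold change versus untreated cells, three independent experiments, mean ± SEM.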

[27] = Increase in OCN mRNA expression in Sprague-Dawley rat calvarial osteoblasts at 100 pM by RT-PCR method relative to control; type: functional, Calvarial osteoblast
Outline: (§6)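 Primary calvarial osteoblasts were lysed in TRIzol after treatment, and total RNA was extracted. Transcripts were quantified by real-time PCR using the comparative CT (ΔΔCT) method.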

Calvarial osteoblast [28] = assay: Cytotoxicity against Sprague-Dawley rat calvarial osteoblasts assessed as reduction in cell viability at 0.000001 to 1 uM after 48 hrs by MTT assay; type: cell-based
Outline: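 Osteoblasts came from pooled calvaria of 1-2-day-old Sprague-Dawley pups, isolated by sequential dispase/collagenase digestion. Cells were exposed to compound at 1 pM to 1 µM for 48 h, and viability was measured by MTT.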

Calvarial osteoblast [29] = assay: Osteogenic activity in Sprague-Dawley rat calvarial osteoblasts assessed as mineralized nodule formation at 100 pM after 21 days by alizarin red-S staining based light microscopic method; type: functional, cell-based
Outline: (§7)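 Osteoblasts at 10,000–15,000 cells/cm² in duplicate plates, 21 days in differentiation medium, medium changed every 48 h. Cells fixed in 4% PFA, stained with alizarin red-S (40 mM, pH 4.5, 30 min) and photographed. Stain extracted with 10% acetic acid, pH brought to 4.5 with ammonium hydroxide, read at 405 nm, normalized to cell number.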

[30] = Increase in BMP2 mRNA expression in Sprague-Dawley rat calvarial osteoblasts at 100 pM by RT-PCR method relative to control; type: functional, Calvarial osteoblast; outline: as §6
[31] = Induction of osteoblast differentiation in Sprague-Dawley rat calvarial osteoblasts assessed as alkaline phosphatase activity at 100 pM after 48 hrs using PNPP as substrate by spectrophotometric method relative to control; type: functional; outline: as §1
Calvarial osteoblast [32] = assay: Increase in OCN protein expression in Sprague-Dawley rat calvarial osteoblasts at 100 pM after 48 hrs by Western blot analysis; type: functional, cell-based
Outline: (§8)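 Rat calvarial osteoblasts (pooled 1–2-day pups, collagenase/dispase digests) at 60–70% confluence treated 48 h. Whole-cell lysates immunoblotted with primary antibody overnight at 4 °C, then HRP secondary, with ECL detection. Densitometry gives fold change normalized to β-actin versus untreated cells. Mean ± SEM of three independent experiments.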

Calvarial osteoblast [33] = assay: Increase in Runx2 protein expression in Sprague-Dawley rat calvarial osteoblasts at 100 pM after 48 hrs by Western blot analysis; type: functional, cell-based; outline: as §8
Calvarial osteoblast [34] = assay: Osteogenic activity in Sprague-Dawley rat calvarial osteoblasts assessed as mineralized nodule formation at 100 pM after 21 days by alizarin red-S staining based colorimetric method; type: functional; outline: as §7
[35] = Increase in Runx2 mRNA expression in Sprague-Dawley rat calvarial osteoblasts at 100 pM by RT-PCR method relative to control; type: functional, Calvarial osteoblast

SMILES: CCOC(=O)c1cc2c([nH]c3ccccc32)c(C(c2nnnn2C(C)(C)C)N2CCN(Cc3ccc4c(c3)OCO4)CC2)n1 (stereo not drawn)
- Emax (Calvarial osteoblast [1]): inactive
- EC50 ([2]; calvarial osteoblast): Not Active

SMILES: CCOC(=O)c1cc2c([nH]c3ccccc32)c(C(c2nnnn2C(C)(C)C)N2CCN(C(=O)c3ccco3)CC2)n1 (stereo not drawn)
- Emax (Calvarial osteoblast [1]): inactive
- EC50 ([2]; calvarial osteoblast): Not Active

SMILES: C[C@]12CC[C@@H]3c4ccc(O)cc4CC[C@H]3[C@@H]1CC[C@@H]2O [ESTRADIOL]
- Activity [3]: 0.45 g
- Activity (Rattus norvegicus [4]): 171.75 N/mm
- Activity [5]: 0.054 mm2
- Ratio (Rattus norvegicus [6]): 11.09%
- Activity [7]: 17.8 um
- Activity (Rattus norvegicus [8]): 1.06 micrometer/day
- Activity (Rattus norvegicus [9]): 1.04 um3/um2/day
- Activity (Rattus norvegicus [10]): 5.99 /millimeter
- Ratio [11]: 1.41
- Activity (Rattus norvegicus [12]): 1.55 /millimeter
- Activity (Rattus norvegicus [13]): inactive
- Ratio [14]: 0.9
- Ratio [15]: 1.45
- Activity (Rattus norvegicus [16]): 62.77 mJ
- Ratio [17]: 1.45
- Ratio [18]: 0.65
- Ratio [19]: 1.26
- Activity [20]: 0.87 mm2
- Activity_index (Rattus norvegicus [21]): 1.6
- Ratio [22]: 0.81
- inhibition [23]: Active
- Activity (Rattus norvegicus [24]): 0.68 mm
- Ratio [25]: 0.66

SMILES: COC(=O)c1cc2c([nH]c3ccccc32)c(C(c2nnnn2C(C)(C)C)N2CCN(c3ncccn3)CC2)n1 (stereo not drawn)
- Activity (Calvarial osteoblast [26]): Active
- fold change (FC) [27]: 1.8 - 4.6
- Activity (Calvarial osteoblast [28]): Non-Toxic
- Activity (Calvarial osteoblast [29]): Active
- fold change (FC) [30]: 1.8 - 4.6
- Emax at 0.0001 µM [31]: 80%
- Activity (Calvarial osteoblast [32]): Active
- Activity (Calvarial osteoblast [33]): Active
- EC50 ([2]; Rattus norvegicus, Sprague-Dawley, Calvarial osteoblast, 48 h, read-out: EC50): 3.27 µM
- Activity (Calvarial osteoblast [34]): 48%
- fold change (FC) [35]: 1.8 - 4.6
